Measurements of several laboratories.
Compare with care: the assays were run in different laboratories.
SLC2A9: Solute carrier family 2, facilitated glucose transporter member 9 (SLC2A9, Homo sapiens, UniProt Q9NRM0)

| SMILES | target | assay | setting | quantity | result |
| --- | --- | --- | --- | --- | --- |
| CCCCCCCc1cc(O)cc(=O)o1 | Aldo-keto reductase family 1 member C3 (AKR1C3, Homo sapiens, UniProt P42330) | enzyme activity, inhibitor | – | IC50 | 10.6 µM |
| Cc1ccc2oc(=O)cc(NCCO)c2c1 | Alpha-1B adrenergic receptor (Adra1b, Rattus norvegicus, UniProt P15823) | calcium signal, antagonist | – | IC50 | 178 µM |
| CCOC(=O)/C=C/C(=O)[C@H](CC(C)C)NC(=O)[C@H](Cc1ccccc1)NC(=O)[C@H](Cc1ccccc1)N=[N+]=[N-] (mixture of isomers) | Procathepsin L (CTSL, Homo sapiens, UniProt P07711) | enzyme activity, inhibitor | – | IC50 | 0.13 µM |
| Nc1ncnc2c1ncn2[C@@H]1O[C@H](COP(=O)(O)CP(=O)(O)OP(=O)(O)O)[C@@H](O)[C@H]1O | P2X purinoceptor 1 (P2RX1, Homo sapiens, UniProt P51575) | binding, radioligand | – | Kd | 0.043 µM |
| O=C1CCc2ccccc2O1 | cah (Neisseria gonorrhoeae, UniProt Q50940) | enzyme activity, inhibitor, stopped-flow | – | Ki | 25.8 µM |
| O=C(c1ccc(OCCN2CCCCC2)cc1)c1c(-c2ccc(O)cc2)sc2cc(O)ccc12 | Protein disulfide-isomerase (P4HB, Homo sapiens, UniProt P07237) | binding, SPR | – | Kd | 0.0297 µM |
| COc1ccc(C[C@H]2COC(=O)[C@@H]2Cc2ccc(OCC(=O)Nc3ccc(C(=O)Nc4ccccc4N)cc3)c(OC)c2)cc1OC | Histone deacetylase 4 (HDAC4, Homo sapiens, UniProt P56524) | enzyme activity, inhibitor | – | IC50 | > 10 µM |
| Cn1c(=O)c2c(ncn2C)n(C)c1=O | SLC2A9 | transporter uptake, inhibitor, radiometric | oocytes | IC50 | > 1000 µM |
| N[C@@H](Cc1ccccc1)C(=O)O | Alkaline phosphatase, placental type (Homo sapiens, UniProt P05187) | enzyme activity, inhibitor | – | IC50 | 82.6 µM |
| O=C(C=Cc1ccccc1)Nc1cc(-c2ccnc(N3CCC(O)CC3)c2)ccn1 | Nuclear receptor subfamily 4immunitygroup A member 1 (NR4A1, Homo sapiens, UniProt P22736) | binding, SPR | – | Kd | 0.121 µM |
| Nc1ncnc2c1ncn2[C@@H]1O[C@H](CO)[C@@H](O)[C@H]1O | SLC2A9 | transporter uptake, inhibitor, radiometric | oocytes | IC50 | > 4000 µM |
| N=c1c[n+](N2CCOCC2)[n-]o1 | NAD-dependent protein deacetylase sirtuin-1 (SIRT1, Homo sapiens, UniProt Q96EB6) | enzyme activity, inhibitor | – | IC50 | 7 µM |
